pIC50: −log10 of the molar value.
Key:
HUVEC [1] = assay: Antiproliferative activity against human VEGF-stimulated HUVEC cells at 1 uM after 120 hrs by CCK-8 assay relative to control; format: functional
How it was run: (§1)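 HUVECs were plated in human endothelial serum-free medium. The next day, serial dilutions of compound or 0.1% DMSO vehicle were added, with 60 ng/mL recombinant human VEGF to drive proliferation for 120 h. Viability was read by CCK-8. IC50 came from nonlinear regression; percent inhibition was also scored at a single 1 μM concentration.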

BaF3 = assay: Antiproliferative activity against mouse BAF3 cells harboring […] at 1 uM after 72 hrs by CCK-8 assay relative to control; format: functional; conditions: BaF3, 72 h
How it was run: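 Murine BaF3 cells expressing TPR-Met (c-Met-dependent) were plated in RPMI 1640 with 10% FBS. Serial compound dilutions or 0.1% DMSO were added the following day, and cells were incubated a further 72 h before CCK-8 read-out. IC50 was fitted by nonlinear regression; single-point percent inhibition was tested at 1 μM.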

HUVEC [2] = assay: Antiproliferative activity against human VEGF-stimulated HUVEC after 120 hrs by CCK-8 assay; format: functional, cell-based; how it was run: as §1

Compound	inhibition at 1 µM (HUVEC [1])	inhibition at 1 µM (BaF3)	pIC50 (HUVEC [2])
Cc1c(C(=O)N(C)C)sc2ncnc(Oc3ccc(NC(=O)C4(C(=O)Nc5ccc(F)cc5)CC4)cc3F)c12	24.4%	60%	–
Cc1c(C(=O)NC2CC2)sc2ncnc(Oc3ccc(NC(=O)C4(C(=O)Nc5ccc(F)cc5)CC4)cc3F)c12	13.7%	26.6%	–
Cc1c(C(=O)NCCS(C)(=O)=O)sc2ncnc(Oc3ccc(NC(=O)C4(C(=O)Nc5ccc(F)cc5)CC4)cc3F)c12	79.5%	96%	7.07
CC(=O)N1CCN(C(=O)c2sc3ncnc(Oc4ccc(NC(=O)C5(C(=O)Nc6ccc(F)cc6)CC5)cc4F)c3c2C)CC1	23.8%	61%	–
Cc1c(C(=O)N2CCCC2)sc2ncnc(Oc3ccc(NC(=O)C4(C(=O)Nc5ccc(F)cc5)CC4)cc3F)c12	15.8%	31.1%	–
Cc1c(C(=O)NCCN2CCOCC2)sc2ncnc(Oc3ccc(NC(=O)C4(C(=O)Nc5ccc(F)cc5)CC4)cc3F)c12	73.6%	95.4%	7.05
Cc1c(C(=O)NCC#N)sc2ncnc(Oc3ccc(NC(=O)C4(C(=O)Nc5ccc(F)cc5)CC4)cc3F)c12	66.7%	92.6%	6.91
COCCNC(=O)c1sc2ncnc(Oc3ccc(NC(=O)C4(C(=O)Nc5ccc(F)cc5)CC4)cc3F)c2c1C	68.9%	90.9%	6.86
COC(=O)c1sc2ncnc(Oc3ccc(NC(=O)C4(C(=O)Nc5ccc(F)cc5)CC4)cc3F)c2c1C	4.56%	18.1%	–
Cc1c(C(=O)NCCN2CCCC2)sc2ncnc(Oc3ccc(NC(=O)C4(C(=O)Nc5ccc(F)cc5)CC4)cc3F)c12	29.7%	88.2%	–
CCOC(=O)c1sc2ncnc(Oc3ccc(NC(=O)C4(C(=O)Nc5ccc(F)cc5)CC4)cc3F)c2c1C	12.7%	16.4%	–
Cc1c(C(=O)NCCCN2CCOCC2)sc2ncnc(Oc3ccc(NC(=O)C4(C(=O)Nc5ccc(F)cc5)CC4)cc3F)c12	61.3%	92.8%	6.82
Cc1c(C(=O)NCCC(C)C)sc2ncnc(Oc3ccc(NC(=O)C4(C(=O)Nc5ccc(F)cc5)CC4)cc3F)c12	27.5%	86.6%	–
Cc1c(C(=O)OCc2ccccc2)sc2ncnc(Oc3ccc(NC(=O)C4(C(=O)Nc5ccc(F)cc5)CC4)cc3F)c12	6.17%	10.5%	–
COCCCNC(=O)c1sc2ncnc(Oc3ccc(NC(=O)C4(C(=O)Nc5ccc(F)cc5)CC4)cc3F)c2c1C	33.3%	88.6%	–
Cc1c(C(=O)N2CCCCC2)sc2ncnc(Oc3ccc(NC(=O)C4(C(=O)Nc5ccc(F)cc5)CC4)cc3F)c12	10.5%	20.3%	–
Cc1c(C(=O)N2CCSCC2)sc2ncnc(Oc3ccc(NC(=O)C4(C(=O)Nc5ccc(F)cc5)CC4)cc3F)c12	15.5%	23%	–
Cc1c(C(=O)N2CCOCC2)sc2ncnc(Oc3ccc(NC(=O)C4(C(=O)Nc5ccc(F)cc5)CC4)cc3F)c12	10.8%	61.5%	–
Cc1c(C(=O)O)sc2ncnc(Oc3ccc(NC(=O)C4(C(=O)Nc5ccc(F)cc5)CC4)cc3F)c12	8.72%	2.13%	–
Cc1c(C(=O)Nc2ccc(F)cc2)sc2ncnc(Oc3ccc(NC(=O)C4(C(=O)Nc5ccc(F)cc5)CC4)cc3F)c12	32.9%	26.7%	–
COc1cc2nccc(Oc3ccc(NC(=O)C4(C(=O)Nc5ccc(F)cc5)CC4)cc3)c2cc1OC [CABOZANTINIB]	72.8%	97.7%	–
